Laboratory results taken from PubChem BioAssay AID504382 (The Scripps Research Institute Molecular Screening Center, 2011).
Out of some 2,500 compounds screened, about 460 (18%) were called active. These entries were drawn from the full list. Unmarked numbers belong to inactive results.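 How the source made its calls: active means mean activation above a cutoff of low control average plus 3 SD from the earlier screen (cut at about 12% in these data); inactive means the rest.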

Assay: IANBD-channel fluorescence artefacts in buffer – biochemical, artefact control for cardiac RTF calcium sensitizer project, confirmation (AID 504382)
Settings: IANBD fluorescence interference counterscreen, EC20 Ca2+, at 7.2 µM, hits give high values, scaled: EC20 calcium 0, EC100 calcium 100
How it was run: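 Medium: MOPS buffer, 190 mM, with KCl, MgCl2, EGTA, NTA, DTT, pH 7.20; Dosing: one dose of 7.2 µM, 0.7% DMSO; Probe or stimulus: calcium at EC20 level, 0.472 mM final; Incubation: 15 min, 25 °C; Evaluation: compound fluorescence interference relative to control well signal range; Signal: fluorescence, 480/540 nm.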

Row | Compound | fluorescence artifact activation
1 | Cc1cc(S(=O)(=O)NC(C)C)ccc1OCC(=O)NCc1ccccc1 | 0.08%
2 | CCNC(=S)NNC(=O)CCn1cc(C)cn1 | -0.01%
3 | CN(C)c1ccc(NC2=C([N+](=O)[O-])CS(=O)(=O)C2)cc1 | 3.15%
4 | CCn1cc(/C=C/C(=O)Nc2c(C)nn(Cc3ccccc3C)c2C)cn1 | 0.05%
5 | COc1ccc(/C=C2\SC(=S)N(CCCC(=O)Nc3ccccn3)C2=O)cc1OC | 0.11%
6 | CCN(CC)c1ccc(/C=c2\sc3nc4ccccc4n3c2=O)c(O)c1 | 3.44%
7 | COc1ncnc2c1NC1=C(S2)C(=NCCC(=O)O)CC(C)(C)C1 | 19.4% (active)
8 | COc1cccc(/C=N/c2nc3ccccc3[nH]2)c1O | 0.01%
9 | COc1ccc(-c2cc(C(F)(F)F)c3c(N)c(C(=O)NCCSC)sc3n2)cc1 | 0.08%
10 | CCn1cc(C(=O)NCCC(=O)NCCO)c(=O)c2cc3c(cc21)OCO3 | 9.79%
11 | CC1=C(C#N)C(=O)OC(C)(C)C1 | 0.01%
12 | COc1ccc(/C=N/NC(=O)c2cc(OC)c(OC)c(OC)c2)cc1CN1CCc2cc(OC)c(OC)cc2C1C (stereo unspecified) | 7.53%
13 | CCOc1nc(OCC)c2[nH]c(C(=O)O)c(Br)c2n1 | 0.34%
14 | O=C(c1ccc2c(=O)n3c(nc2c1)CCCCC3)N1CCN(c2cccc(Cl)c2)CC1 | 0.04%
15 | O=C(NC(NC(=S)Nc1ccccc1C(=O)O)C(Cl)(Cl)Cl)c1ccco1 (stereo unspecified) | 0%
16 | Cc1cc(C)n(CC(O)COc2ccccc2)n1 (stereo unspecified) | 0.59%
17 | COc1cc(/C=C(\C#N)c2nc3ccccc3[nH]2)cc(OC)c1O | 6.16%
18 | COc1ccc2c(n1)Sc1nc3ccccc3nc1N2 | 0.01%
19 | O=c1ccc2c(-c3ccccc3)c3ccc(O)cc3oc-2c1 | 12.3% (active)
20 | CCN1CC=C2C(C#N)=C(N)C(C#N)(C#N)C(CCc3ccccc3)C2C1 (stereo unspecified) | 0.03%
21 | CN(C)c1ccc(/C=C2\C(=N)N3N=C(CC(=O)N4CCCCC4)SC3=NC2=O)cc1 | 11.2%
22 | O=C(c1cccc(F)c1)N1CCN(C(=O)c2cc(-c3ccc(Cl)cc3Cl)on2)CC1 | 0.33%
23 | Oc1ccc2ccc3cccc[n+]3c2c1 | 12.9% (active)
24 | CCOCCCNS(=O)(=O)c1ccc(NC(=O)c2ccc(OC)c([N+](=O)[O-])c2)cc1 | 0.52%

Row | Compound | fluorescence artifact activation
25 | CC(=O)Nc1ccc2nc3c(=O)n(C)c(=O)n(C)c3nc2c1 | 1.77%
26 | COc1ccc2ccccc2c1C(O)c1nccn1C (stereo unspecified) | 10.5%
27 | C/C(N)=C(/C#N)C(=O)CSc1n[nH]c(-c2cccs2)n1 | 0.14%
28 | COC1=C/C(=C/c2c(N)n3cc(C)sc3nc2=O)C=CC1=O | -0.03%
29 | O=C(c1ccc(Cl)cc1)n1cnc2ccccc21 | 0.21%
30 | Cc1c(C)c2c(OCC(=O)N3CCC(O)CC3)cc3c(c2oc1=O)CCC(C)(C)O3 | -0.07%
31 | O=C1NC(c2ccccc2)=C(c2nc3ccccc3s2)C(c2ccc(O)cc2)N1 (stereo unspecified) | -0.03%
32 | Cc1ccc2nc(/C(C#N)=C\c3ccc(N4CCOCC4)o3)[nH]c2c1 | 16.5% (active)
33 | Cc1ccc(CNC(=O)c2ccc(S(=O)(=O)N3CCCCC3)cc2)cc1 | -0.06%
34 | Cc1ccc([N+](=O)[O-])c(OCCCN2C(=O)NC(C)(C)C2=O)c1 | 0.02%
35 | COc1ccc2c(c1)c(/C=C/c1cc[n+](C)cc1)cn2C | 0.08%
36 | Cc1cn2c(N)c(C=C3C=C(Cl)C(=O)C(Cl)=C3)c(=O)nc2s1 | 4.46%
37 | CCSC1=N/C(=C\C=C2/Oc3ccccc3N2CC)C(=O)S1 | 9.59%
38 | CN1CCCC(OC(=O)c2ccccc2Br)C1 (stereo unspecified) | 20.7% (active)
39 | COc1ccccc1-c1sc2ccccc2c1-c1ccc(Br)nc1 | 0.93%
40 | Nc1ccc2cc3[nH]c4cc(N)ccc4c3nc2c1 | 2.11%
41 | CCC1(c2ccccc2)NC(=O)N(CC(=O)Nc2ccc(OC)nc2)C1=O (stereo unspecified) | -0.05%
42 | Cc1c(CN2CCCC(C)C2)c(O)n(CCO)c(=O)c1C#N (stereo unspecified) | 1.74%
43 | COc1ccccc1N1CCN(C(=O)c2ccc(Cn3c(=O)[nH]c4ccsc4c3=O)cc2)CC1 | 51.1% (active)
44 | CC(O)Cc1cn([C@@H](CCCCN)C(=O)N2CCNCC2)nn1 (stereo partly specified) | 0.06%
45 | COc1ccc(/C=C2\SC(c3ccc(C)cc3)=NC2=O)cc1OC | 0.1%
46 | CN1CCN(CCNC(=O)Nc2ccc(Cl)cc2)CC1 | 3.25%
47 | COC(=O)c1ccc(Oc2c(F)c(F)nc(N3CCOCC3)c2F)cc1 | -0.07%
48 | COc1ccc(CN2CCN(C(=O)c3ccccc3F)CC2)c(OC)c1OC | 14.3% (active)

Row | Compound | fluorescence artifact activation
49 | COc1ccc2c(CC(=O)N[C@@H](Cc3c[nH]c4ccccc34)C(=O)O)cc(=O)oc2c1 | 4.51%
50 | Cc1ccc2[nH]cc(/C=C/c3cc[n+](C)cc3)c2c1 | -0.07%
51 | COC(=O)c1c(NC(=O)c2ccnn2C)sc(C)c1C | 0.09%
52 | CCN(CC)c1ccc2cc(C(=O)NCc3ccc(F)cc3)c(=N)oc2c1 | 17.9% (active)
53 | Cc1nnc(SCC(=O)NC(C)(C)C)n1C1CCCCC1 | 10.9%
54 | Cc1ccc2[nH]c(C)c(/C=C/c3cc[n+](C)cc3)c2c1 | 54.8% (active)
55 | O=C(NCc1cccc(C(F)(F)F)c1)c1cccc(S(=O)(=O)NCc2ccccc2)c1 | 0.02%
56 | COc1ccc(CNc2oc(COc3ccccc3)nc2C#N)cc1 | 21.9% (active)
57 | Cc1ccc(N=Cc2sc(O)c3ccccc23)cc1 | 0%
58 | CN(/N=C/c1ccc(N(C)C)cc1)C1=NS(=O)(=O)c2ccccc21 | 6.25%
59 | CCCCCCc1cc2cc(-c3nnc(-c4ccccc4)o3)c(=O)oc2cc1O | 0.03%
60 | CCc1ccc(C(=O)NNc2cc(Cl)ccc2Cl)cc1 | 0.03%
61 | COc1cccc(C(=O)Nc2cc(C(=O)NCc3ccc(C)cc3)ccc2N2CCC3(CC2)CC(c2cccc(Br)c2)=NO3)c1 | -0.03%
62 | COC(=O)N1c2ccccc2CCc2ccccc21 | 1.49%
63 | C[C@H]1CN([C@@H](C)CO)C(=O)Cc2cc(NC(=O)CCC(F)(F)F)ccc2O[C@H]1CN(C)S(C)(=O)=O | 0.55%
64 | Cc1ccc(/C=C/c2ccc(N(C)C)cc2)[n+](C)c1 | 1.46%
65 | COC(=O)c1cc2c(=O)c3ccccc3oc2nc1/C=C/N(C)C | 0.12%
66 | Cc1ccc2c(C(=O)CN3CCC(C(N)=O)CC3)c(C)[nH]c2c1 | 9.54%
67 | O=C(COC(=O)Cn1cnc2ccccc21)Nc1cccc2c1C(=O)c1ccccc1C2=O | 5.29%
68 | CS/C(=N\S(=O)(=O)c1cccs1)Nc1cccc(Cl)c1C | 16.4% (active)
69 | Cn1nccc1NC(=O)Nc1cccc(Cl)c1Cl | 13.5% (active)
70 | C=CCNC(=O)NC(=O)COC(=O)CC(NC(N)=O)c1ccc(Cl)cc1 (stereo unspecified) | 50.5% (active)
71 | Cc1ccc(/C=C/C(=O)Nc2cccc3cccnc23)o1 | 4.18%
72 | COc1ccc(CCNC(=O)CN(C)S(=O)(=O)c2ccc3c(c2)CCC(=O)N3)cc1OC | -0.01%

Row | Compound | fluorescence artifact activation
73 | CCOc1ccc(Cn2c3ccc(OC)cc3c3nc4ccccc4nc32)cc1 | 23.1% (active)
74 | CCCN(CCC)c1nc2c(C)cccn2c(=O)c1/C=C1/SC(=S)N(Cc2ccco2)C1=O | 0.05%
75 | CCOc1ccc(Nc2nc(N)c([N+](=O)[O-])c(NCc3ccccc3)n2)cc1 | 0.09%
76 | CC(C)Cn1c(N)c(C(=O)COC(=O)c2cc(F)cc(F)c2)c(=O)n(C)c1=O | 40.2% (active)
77 | O=C(N/N=C/c1cccc([N+](=O)[O-])c1)c1cnccn1 | -0.02%
78 | Cn1ncc2c(O/N=C(\N)c3ccc(C(F)(F)F)cc3)ncnc21 | 18.5% (active)
79 | COCCn1c(-c2ccc(C)cc2)nc2oc3cc(OC)ccc3c(=O)c2c1=O | 0.27%
80 | CCOc1ccc(C(=O)NC2CCN(C(=O)Nc3ccccc3OC)CC2)cc1 | -0.03%
81 | CN1C(=CC=C2C=C(I)C(=O)C(I)=C2)C(C)(C)c2ccccc21 | 0.22%
82 | CCN1CC=C2C(C1)C(c1ccc(Cl)s1)C(C#N)=C(N)C2(C#N)C#N (stereo unspecified) | 2.16%
83 | CCn1c(C(C)NC(C)=O)nc2ccccc21 (stereo unspecified) | 2.7%
84 | CCN(CC)c1ccc(/C=c2/sc3nnc(-c4ccccc4C)n3c2=O)cc1 | 0.53%
85 | COc1ccc(C(=O)c2sc3nc(-c4ccccc4)ccc3c2N)cc1 | 21.8% (active)
86 | COc1cc2c(cc1OC)-c1cc3ccc4c(c3c[n+]1CC2)OCO4 | 0.19%
87 | COc1ccc(S(=O)(=O)Nc2cc(C)on2)cc1 | 26.7% (active)
88 | Fc1ccc(C2=CC(c3ccc(Br)o3)n3ncnc3N2)cc1 (stereo unspecified) | 0.34%
89 | O=S(=O)(/C=C/c1ccccc1)N1CCc2ccccc2C1 | 0.07%
90 | O=c1[nH]c(-[n+]2ccccc2)c(/C=N/NC([S-])=Nc2ccccc2)s1 | 0.03%
91 | N#C/C(=C/c1ccc(N2CCCCCC2)o1)c1ccc(Cl)cc1 | 12.3% (active)
92 | OCCc1c[nH]c2ccccc12 | 0.07%
93 | CC(C)(C)OC(=O)NCCCC[C@@H](C(=O)N1CCN(C(=O)OC(C)(C)C)CC1)n1cc(CCC(=O)O)nn1 | 0.16%
94 | N#Cc1cc(C(=O)c2ccccc2O)cn(-c2nccs2)c1=O | 12.1% (active)
95 | COc1ccc(NC(=O)c2cc(C)on2)cc1OC | 0.84%
96 | CCN(CC)S(=O)(=O)c1ccc2[nH]c(=O)[nH]c2c1 | 0.38%
